According to ChEMBL document CHEMBL5712901, “DOT1L inhibition blocks multiple myeloma cell proliferation by suppressing IRF4-MYC signaling” (2019):
Active and inactive are the calls of the source. No cut-off for these calls is given here.

Tests used:
KMS-12-PE = experiment: Upregulation of DOT1L in human KMS-12-PE cells by qRT-PCR analysis; format: functional, cell-based
How it was run: (§1)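 Basal DOT1L transcript in untreated myeloma cell lines measured by qRT-PCR, normalized to ACTB; mean of 3 replicates with SEM.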

U-266 = experiment: Upregulation of DOT1L in human U-266 cells by qRT-PCR analysis; format: functional, cell-based; how it was run: as §1
MM1.S [1] = experiment: Downregulation of H3K79me2 level in human MM1.S cells at 1 uM for 3 days by ChIP-qPCR analysis; format: functional, cell-based; settings: time 3.0 day
How it was run: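 ChIP-qPCR for H3K79me2 at IRF4-MYC signaling genes after 1 μM inhibitor or DMSO for 3 days. Signal normalized to input DNA. An intergenic region 28 kb upstream of KLF2 served as negative control. Mean of 3 replications ± SEM.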

MM1.S [2] = experiment: Upregulation of IFN in human MM1.S cells assessed as increase in IFI44 gene at 1 uM for 6 days by qRT-PCR analysis; format: functional, cell-based; settings: time 6.0 day
RPMI-8226 [3] = experiment: Upregulation of BATF3 gene in human RPMI-8226 cells at 1 uM for 6 days by; format: functional, cell-based; settings: time 6.0 day
RPMI-8226 [4] = experiment: Upregulation of CCDC96 gene in human RPMI-8226 cells at 1 uM for 6 days by; format: functional, cell-based; settings: time 6.0 day
RPMI-8226 [5] = experiment: Upregulation of ENC1 gene in human RPMI-8226 cells at 1 uM for 6 days by; format: functional, cell-based; settings: time 6.0 day
How it was run: (§2)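 Human myeloma lines RPMI-8226 and MM.1S exposed to 1 μM DOT1L inhibitor, or DMSO, for 6 days. Whole-genome expression profiled on gene expression microarray.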

RPMI-8226 [6] = experiment: Upregulation of FBXO2 gene in human RPMI-8226 cells at 1 uM for 6 days by; format: functional, cell-based; settings: time 6.0 day; how it was run: as §2
RPMI-8226 [7] = experiment: Upregulation of FCGR2B gene in human RPMI-8226 cells at 1 uM for 6 days by; format: functional, cell-based; settings: time 6.0 day; how it was run: as §2
RPMI-8226 [8] = experiment: Upregulation of FZD1 gene in human RPMI-8226 cells at 1 uM for 6 days by; format: functional, cell-based; settings: time 6.0 day; how it was run: as §2
RPMI-8226 [9] = experiment: Upregulation of IFIT1 gene in human RPMI-8226 cells at 1 uM for 6 days by; format: functional, cell-based; settings: time 6.0 day
RPMI-8226 [10] = experiment: Upregulation of IFITM3 gene in human RPMI-8226 cells at 1 uM for 6 days by; format: functional, cell-based; settings: time 6.0 day
RPMI-8226 [11] = experiment: Upregulation of MS4A4A gene in human RPMI-8226 cells at 1 uM for 6 days by; format: functional, cell-based; settings: time 6.0 day
RPMI-8226 [12] = experiment: Upregulation of MYOF gene in human RPMI-8226 cells at 1 uM for 6 days by; format: functional, cell-based; settings: time 6.0 day
RPMI-8226 [13] = experiment: Upregulation of POPDC2 gene in human RPMI-8226 cells at 1 uM for 6 days by; format: functional, cell-based; settings: time 6.0 day
RPMI-8226 [14] = experiment: Upregulation of PTPN13 gene in human RPMI-8226 cells at 1 uM for 6 days by; format: functional, cell-based; settings: time 6.0 day
RPMI-8226 [15] = experiment: Upregulation of PTPRD gene in human RPMI-8226 cells at 1 uM for 6 days by; format: functional, cell-based; settings: time 6.0 day
RPMI-8226 [16] = experiment: Upregulation of RAPGEF2 gene in human RPMI-8226 cells at 1 uM for 6 days by; format: functional, cell-based; settings: time 6.0 day
RPMI-8226 [17] = experiment: Upregulation of RORC gene in human RPMI-8226 cells at 1 uM for 6 days by; format: functional, cell-based; settings: time 6.0 day
RPMI-8226 [18] = experiment: Upregulation of S100A10 gene in human RPMI-8226 cells at 1 uM for 6 days by; format: functional, cell-based; settings: time 6.0 day
RPMI-8226 [19] = experiment: Upregulation of XKR3 gene in human RPMI-8226 cells at 1 uM for 6 days by; format: functional, cell-based; settings: time 6.0 day
MM1.S [20] = experiment: Upregulation of BHLHE22 gene in human MM1.S cells at 1 uM for 6 days by; format: functional, cell-based; settings: time 6.0 day
MM1.S [21] = experiment: Upregulation of CCDC74B gene in human MM1.S cells at 1 uM for 6 days by; format: functional, cell-based; settings: time 6.0 day
MM1.S [22] = experiment: Upregulation of CCR2 gene in human MM1.S cells at 1 uM for 6 days by; format: functional, cell-based; settings: time 6.0 day
MM1.S [23] = experiment: Upregulation of EMILIN2 gene in human MM1.S cells at 1 uM for 6 days by; format: functional, cell-based; settings: time 6.0 day; how it was run: as §2
MM1.S [24] = experiment: Upregulation of GLYATL1 gene in human MM1.S cells at 1 uM for 6 days by; format: functional, cell-based; settings: time 6.0 day; how it was run: as §2
MM1.S [25] = experiment: Upregulation of HLA-DRB1 gene in human MM1.S cells at 1 uM for 6 days by; format: functional, cell-based; settings: time 6.0 day
MM1.S [26] = experiment: Upregulation of HLA-DRB5 gene in human MM1.S cells at 1 uM for 6 days by; format: functional, cell-based; settings: time 6.0 day
MM1.S [27] = experiment: Upregulation of ID1 gene in human MM1.S cells at 1 uM for 6 days by; format: functional, cell-based; settings: time 6.0 day
MM1.S [28] = experiment: Upregulation of NRIP1 gene in human MM1.S cells at 1 uM for 6 days by; format: functional, cell-based; settings: time 6.0 day
MM1.S [29] = experiment: Upregulation of PPP1R1C gene in human MM1.S cells at 1 uM for 6 days by; format: functional, cell-based; settings: time 6.0 day
MM1.S [30] = experiment: Upregulation of SMIM14 gene in human MM1.S cells at 1 uM for 6 days by; format: functional, cell-based; settings: time 6.0 day
MM1.S [31] = experiment: Upregulation of TP53I11 gene in human MM1.S cells at 1 uM for 6 days by; format: functional, cell-based; settings: time 6.0 day
MM1.S [32] = experiment: Upregulation of ZNF862 gene in human MM1.S cells at 1 uM for 6 days by; format: functional, cell-based; settings: time 6.0 day
RPMI-8226 [33] = experiment: Effect on human RPMI-8226 cells assessed as change in IRF4 mRNA level at 1 uM for 6 days by qRT-PCR analysis; settings: time 6.0 day
MM1.S [34] = experiment: Induction of apoptosis in human MM1.S cells assessed as early apoptotic cells at 1 uM for 6 days by annexin-V based propidium iodide staining based flow cytometric analysis (reference value: 7.39%); format: functional; settings: time 6 day
MM1.S [35] = experiment: Induction of apoptosis in human MM1.S cells assessed as late apoptotic cells at 1 uM for 6 days by annexin-V based propidium iodide staining based flow cytometric analysis (reference value: 13.4%); format: functional; settings: time 6 day
MM1.S [36] = experiment: Induction of apoptosis in human MM1.S cells assessed as early apoptotic cells at 1 uM for 3 days by annexin-V based propidium iodide staining based flow cytometric analysis (reference value: 5.51%); format: functional; settings: time 3 day
MM1.S [37] = experiment: Induction of apoptosis in human MM1.S cells assessed as late apoptotic cells at 1 uM for 3 days by annexin-V based propidium iodide staining based flow cytometric analysis (reference value: 0.15%); format: functional; settings: time 3 day
MM1.S [38] = experiment: Induction of apoptosis in human MM1.S cells assessed as necrotic cells at 1 uM for 3 days by annexin-V based propidium iodide staining based flow cytometric analysis (reference value: 0.064%); format: functional; settings: time 3 day
RPMI-8226 [39] = experiment: Upregulation of IFN in human RPMI-8226 cells assessed as increase in IFIT1 gene at 1 uM for 6 days by qRT-PCR analysis; format: functional, cell-based; settings: time 6.0 day
RPMI-8226 [40] = experiment: Upregulation of IFN in human RPMI-8226 cells assessed as increase in IFITM1 gene at 1 uM for 6 days by qRT-PCR analysis; format: functional, cell-based; settings: time 6.0 day
MM1.S [41] = experiment: Upregulation of IFN in human MM1.S cells assessed as increase in ISG15 gene at 1 uM for 6 days by qRT-PCR analysis; format: functional, cell-based; settings: time 6.0 day
RPMI-8226 [42] = experiment: Upregulation of IFN in human RPMI-8226 cells assessed as increase in IFITM1 gene at 1 uM for 6 days by qRT-PCR analysis; settings: time 6.0 day

SMILES: CC(C)N(CCCNC(=O)Nc1ccc(C(C)(C)C)cc1)C[C@H]1O[C@@H](n2cc(Br)c3c(N)ncnc32)[C@H](O)[C@@H]1O
- Activity (KMS-12-PE): Active
- Activity (U-266): Active
- Activity (MM1.S [1]): Active
- Activity (MM1.S [2]): Active
- Activity (RPMI-8226 [3]): Active
- Activity (RPMI-8226 [4]): Active
- Activity (RPMI-8226 [5]): Active
- Activity (RPMI-8226 [6]): Active
- Activity (RPMI-8226 [7]): Active
- Activity (RPMI-8226 [8]): Active
- Activity (RPMI-8226 [9]): Active
- Activity (RPMI-8226 [10]): Active
- Activity (RPMI-8226 [11]): Active
- Activity (RPMI-8226 [12]): Active
- Activity (RPMI-8226 [13]): Active
- Activity (RPMI-8226 [14]): Active
- Activity (RPMI-8226 [15]): Active
- Activity (RPMI-8226 [16]): Active
- Activity (RPMI-8226 [17]): Active
- Activity (RPMI-8226 [18]): Active
- Activity (RPMI-8226 [19]): Active
- Activity (MM1.S [20]): Active
- Activity (MM1.S [21]): Active
- Activity (MM1.S [22]): Active
- Activity (MM1.S [23]): Active
- Activity (MM1.S [24]): Active
- Activity (MM1.S [25]): Active
- Activity (MM1.S [26]): Active
- Activity (MM1.S [27]): Active
- Activity (MM1.S [28]): Active
- Activity (MM1.S [29]): Active
- Activity (MM1.S [30]): Active
- Activity (MM1.S [31]): Active
- Activity (MM1.S [32]): Active
- Activity (RPMI-8226 [33]): Active

SMILES: CC(C)N(C[C@H]1O[C@@H](n2cnc3c(N)ncnc32)[C@H](O)[C@@H]1O)[C@H]1C[C@@H](CCc2nc3cc(C(C)(C)C)ccc3[nH]2)C1 [PINOMETOSTAT]
- Activity (MM1.S [34]): 16.9%
- Activity (MM1.S [35]): 27.8%
- Activity (MM1.S [36]): 3.11%
- Activity (MM1.S [37]): 0.083%
- Activity (MM1.S [38]): 0.06%
- Activity (RPMI-8226 [39]): Active
- Activity (RPMI-8226 [40]): Active
- Activity (MM1.S [41]): Active
- Activity (RPMI-8226 [42]): Active
